Drawing on PubChem BioAssay AID449761 (Broad Institute, 2010), this text covers AC50 for 34 compounds.

The structures appear in SMILES notation. Records with an inconclusive call do not appear. Active and inactive are the calls of the source.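 The calls were made as follows: active = compounds raising caspase signal with fitted AC50 no more than tenfold above the top tested dose; inconclusive = flat curve at 30 to 70% activity, or unusable fit; inactive = the rest.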

The experiment deals with MEF WT non-primed, caspase-Glo luminescence, 3 h. The experiment is described as follows: caspase activation in non-primed cells, dose response, counter-screen for Bcl2-A1 inhibitor project, cell-based, caspase-Glo luminescence, 3 h (AID 449761). In a few lines:
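Test system – Non-primed wild-type MEF cells · Timing – 3 h compound at 37 °C, 1 h detection at room temperature · Technique – CaspaseGlo luminescence, reagent diluted 1:1 in 50 mM HEPES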
Background: The purpose of a counterscreen is to sort out artefacts and off-target activity.
The AC50 is the concentration giving half of the maximal activity seen. Consider `NC(=S)c1cn(C2OC(CO)C(O)C2O)c2ncnc(N)c12` (centres undefined), for which the AC50 is > 35 µM (inactive).

`O=C(NCc1ccccc1Cl)c1cccc2c1C(=O)c1ccc(-c3ccc(OC(F)(F)F)cc3)cc1S2(=O)=O`: the AC50 was > 35 µM (inactive). Under `COc1ccc2c(-c3cc4ccc(OCc5ccc(F)cc5)cc4oc3=O)cc(=O)oc2c1` stands 23.9 µM; under `Cc1cccc(Nc2nc(N)c([N+](=O)[O-])c(N3CCCC(C)C3)n2)c1` (centres undefined), > 35 µM (inactive).

Regarding `CC(=O)OC(C)(C)/C=C/C(=O)[C@](C)(O)C1[C@H](O)C[C@@]2(C)C3CC=C4C(C[C@H](O)C(=O)C4(C)C)[C@]3(C)C(=O)C[C@]12C` (some centres undefined), the AC50 is > 35 µM (inactive). Under `COC(=O)CSc1nc(N)c2c3c(sc2n1)C(c1ccccc1)SC(c1ccccc1)C3` (centres undefined) stands > 35 µM (inactive); under `O=C(COc1ccc(/C=N/NC(=O)c2cc3ccccc3o2)cc1Br)Nc1ccccc1`, 28.5 µM; under `CC(=O)OC(C)(C)/C=C/C(=O)C(C)(O)C1[C@H](O)C[C@@]2(C)C3CC=C4C(CC[C@@H](O)C4(C)C)[C@]3(CO)C(=O)C[C@]12C` (some centres undefined), > 35 µM (inactive). For the compound `CN(c1ccccc1)c1ccc(/C=C/[N+](=O)[O-])cc1`, the AC50 was 8.45 µM. Under `O=[N+]([O-])/C=C/c1ccc2c(ccn2Cc2ccccc2)c1` stands 12.6 µM. Regarding `COc1cc(/C=C(/C#N)C(=O)Nc2ccc(Cl)cc2)ccc1Oc1nc(Cl)ncc1F`, the AC50 was > 35 µM (inactive).

Take `COc1cc(NC(=O)c2ccccc2)c(OC)cc1NC(=O)Cc1ccc(Br)cc1`: the AC50 is > 35 µM (inactive).

With `CCOc1cc(/C=C\[N+](=O)[O-])ccc1OCC(=O)Nc1ccccc1C`, the AC50 was 5.27 µM. The figure for `COc1cc(NC(=O)c2ccccc2F)ccc1NC(=O)c1cc2ccccc2o1` is 36.6 µM; for `CSC[C@@H]1NC(=S)N(c2ccc(C)cc2)C1=O` it is > 35 µM (inactive).

As for `CCN(C(=O)CCN1C(=O)c2ccccc2S1(=O)=O)c1ccccc1`, the AC50 was > 35 µM (inactive).

`COc1ccc(-c2cc(=O)oc3c(C)c(OC(=O)c4cccs4)ccc23)cc1`: the AC50 was 29.1 µM. Under `O=C(Nc1ccc2oc(-c3cccc(F)c3)nc2c1)c1ccccc1F` stands > 35 µM (inactive). For the compound `CCOC(=O)c1ccc(-c2ccc(/C=N/NC(=O)CN(c3cccc(C)c3)S(C)(=O)=O)o2)cc1`, the AC50 was 31.1 µM.

For `Cc1ccc(-c2nc(NC(=O)c3nn(C)cc3[N+](=O)[O-])sc2C)cc1`, the AC50 was 5.96 µM. Under `CCCCC1CCC(C(=O)N(CC(C)C)c2c(N)n(Cc3ccccc3)c(=O)[nH]c2=O)CC1` (centres undefined) stands 8 µM. The figure for `COc1cc(/C=C(/C#N)c2nc3ccccc3[nH]2)ccc1OCC(=O)Nc1ccccc1C(C)C` is 7.53 µM; for `Cc1c(C=O)c(C=O)c(C)n1Cc1ccccc1` it is > 35 µM (inactive); for `CCc1ccccc1NC(=O)C(CC)Sc1nc2cc3c(cc2c(=O)n1Cc1ccco1)OCO3` (centres undefined) it is > 35 µM (inactive). Under `COC(=O)c1ccc2c(c1)C(C)(C)C(/C=C/c1ccc(O)cc1)=[N+]2C` stands 14.2 µM; under `CCOC(=O)Cc1csc(/N=C/c2c(O)n(-c3ccc(C)c(C)c3)c(=O)c3ccccc23)n1`, 9.55 µM. As for `CC(=O)[C@]1(O)Cc2c(O)c3c(c(O)c2[C@@H](O[C@H]2C[C@H](N)[C@H](O)[C@H](C)O2)C1)C(=O)c1ccccc1C3=O`, the AC50 was > 35 µM (inactive). Take `CCOc1cccc(C(=O)Nc2cccc(-c3nnc(-c4ccc(C)cc4)o3)c2)c1`: the AC50 was 23.6 µM. For the compound `COc1ccc(OC)c2sc(N(CCCN(C)C)C(=O)c3ccc(S(=O)(=O)N4CCc5ccccc5C4)cc3)nc12`, the AC50 is > 35 µM (inactive). Under `CN1C2CCC1/C(=C/c1ccccn1)C(=O)/C2=C\c1ccccn1` stands > 35 µM (inactive). As for `Cc1c(CCOC(=O)c2ccc(N3CCOCC3)c([N+](=O)[O-])c2)sc[n+]1CC#N`, the AC50 is > 35 µM (inactive). `CCCCCCCC/C=C\CCCCCCCC(=O)NCCc1ccc(O)c(O)c1`: the AC50 was 14 µM. Consider `CCOC(=O)/C(=C\c1ccc(OC(F)F)cc1)C1=Nn2c(nnc2-c2ccc(Cl)cc2)SC1`, for which the AC50 is 4.15 µM.

Consider `O=C(COc1ccc(/C=N/NC(=O)c2cc3ccccc3o2)cc1Cl)Nc1ccccc1`, for which the AC50 is 9.56 µM.
